Test results published in ChEMBL document CHEMBL1143616, “Potent and selective Aurora inhibitors identified by the expansion of a novel scaffold for protein kinase inhibition” (J Med Chem, 2005).

Legend:
[1] = biological target: T1, Aurora kinase A (Homo sapiens, UniProt O14965); assay: Inhibition of Aurora kinase A
T1 sequence (O14965 whole entry): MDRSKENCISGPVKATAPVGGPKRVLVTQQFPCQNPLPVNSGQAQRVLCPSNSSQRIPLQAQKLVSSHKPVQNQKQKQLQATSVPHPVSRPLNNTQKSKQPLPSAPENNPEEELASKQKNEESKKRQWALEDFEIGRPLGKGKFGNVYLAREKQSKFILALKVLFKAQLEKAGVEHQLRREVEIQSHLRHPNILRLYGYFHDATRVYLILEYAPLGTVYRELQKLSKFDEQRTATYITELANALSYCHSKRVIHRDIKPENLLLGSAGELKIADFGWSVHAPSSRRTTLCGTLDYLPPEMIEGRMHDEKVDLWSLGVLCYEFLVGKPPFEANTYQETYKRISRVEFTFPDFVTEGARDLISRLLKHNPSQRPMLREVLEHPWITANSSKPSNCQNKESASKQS
How it was run: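 GST-fused Aurora-A was made in insect cells and purified by GST affinity and gel filtration. Compounds were tested as 3-fold dilutions from 10 to 0.0005 µM. Reactions were stopped with EDTA and excess ATP, and substrate phosphorylation was read by streptavidin SPA bead counting.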

[2] = tested on: HCT-116; assay: Antiproliferation activity against human colon cancer cell line (HCT116); assay type: functional, cell-based
How it was run: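 HCT-116 cells seeded at 5000 cells/cm² in F12 with 10% FCS, 2 mM L-glutamine and penicillin/streptomycin, 37 °C, 5% CO₂. Next day, dilutions from a 10 mM DMSO stock were added to duplicate wells. After 72 h, cells were trypsinized and counted on a Multisizer 3 counter. Counts were expressed as % of untreated control wells, and IC50 was taken from a sigmoidal fit.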

[3] = tested on: HT-29; assay: Antiproliferation activity against HT-29 cell line (HT-29); settings: Homo sapiens
[4] = biological target: T2, Aurora kinase B (Homo sapiens, UniProt Q96GD4); assay: Inhibitory activity against Aurora kinase B
T2 sequence (Q96GD4 whole entry): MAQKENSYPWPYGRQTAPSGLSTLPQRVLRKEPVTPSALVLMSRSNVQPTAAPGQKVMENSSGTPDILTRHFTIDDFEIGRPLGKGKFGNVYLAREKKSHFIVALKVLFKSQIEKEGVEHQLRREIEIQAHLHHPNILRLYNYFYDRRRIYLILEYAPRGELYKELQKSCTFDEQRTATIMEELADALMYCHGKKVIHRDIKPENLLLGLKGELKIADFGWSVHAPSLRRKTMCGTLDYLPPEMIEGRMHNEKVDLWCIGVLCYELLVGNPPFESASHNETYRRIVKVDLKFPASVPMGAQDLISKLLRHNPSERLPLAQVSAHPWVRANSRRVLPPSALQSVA

[5] = tested on: HeLa; assay: Antiproliferation activity against HeLa cell line; settings: Homo sapiens
[6] = biological target: T3, Aurora kinase C (Homo sapiens, UniProt Q9UQB9); assay: Inhibitory activity against Aurora kinase C
T3 sequence (Q9UQB9 whole entry): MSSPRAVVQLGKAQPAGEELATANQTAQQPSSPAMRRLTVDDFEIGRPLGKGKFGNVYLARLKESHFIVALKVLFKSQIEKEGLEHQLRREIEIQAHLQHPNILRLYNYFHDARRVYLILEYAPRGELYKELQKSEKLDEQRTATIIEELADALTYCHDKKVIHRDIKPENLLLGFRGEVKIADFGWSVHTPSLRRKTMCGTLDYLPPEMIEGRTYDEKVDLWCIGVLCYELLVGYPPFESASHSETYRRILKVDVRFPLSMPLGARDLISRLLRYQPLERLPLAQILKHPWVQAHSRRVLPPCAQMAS

[7] = tested on: HL-60; assay: Antiproliferation activity against human HL-60 cell line
[8] = tested on: A2780; assay: cells; settings: Homo sapiens
[9] = biological target: T3, Aurora kinase C; assay: Inhibition of Aurora kinase C
[10] = biological target: T2, Aurora kinase B; assay: Inhibition of Aurora kinase B

SMILES	IC50 [1] [nM]	IC50 [2] [nM]	further results
CCc1cccc(CC)c1NC(=O)N1Cc2n[nH]c(NC(=O)c3ccc(C(C)(C)C)cc3)c2C1	100	2200	–
CC(C)(C)c1ccc(C(=O)Nc2n[nH]c3c2CN(C(=O)c2ccco2)C3)cc1	41	2100	–
CC(C)(C)c1ccc(C(=O)Nc2n[nH]c3c2CN(C(=O)Cc2ccccc2)C3)cc1	130	3000	–
CC(C)(C)c1ccc(C(=O)Nc2[nH]nc3c2CN(C(=O)Cc2ccsc2)C3)cc1	5	2000	–

The next compounds have a lower IC50 [2] than those just listed; values first:

IC50 [1] [nM]	IC50 [2] [nM]	SMILES	further results
65	570	CN1CCN(c2ccc(C(=O)Nc3[nH]nc4c3CN(C(=O)Cc3ccsc3)C4)cc2)CC1	–
160	900	CN1CCN(c2ccc(C(=O)Nc3n[nH]c4c3CN(C(=O)c3ccco3)C4)cc2)CC1	–
–	45	CCc1cccc(CC)c1NC(=O)N1Cc2n[nH]c(NC(=O)c3ccc(N4CCN(C)CC4)cc3)c2C1 [PHA-680632]	IC50 [3]: 80 nM; IC50 [4]: 135 nM; IC50 [5]: 410 nM; IC50 [6]: 120 nM; IC50 [7]: 130 nM; IC50 [8]: 110 nM; IC50 [9]: 120 nM; IC50 [10]: 135 nM
